Mdm2 ligase inh – blocks human Mdm2 ubiquitin ligase activity; Q00987; 210,000 tested, 0.11% active; signal enhancement, % at 5 µM; cell-based MDM2 ubiquitination luciferase reporter, 2 h; 0 = plate control, 100 = twice control, blank-subtracted;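 active = signal enhancement of 30% or more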;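 also: luminescence tracks abundance of the self-degrading MDM2-luciferase fusion protein; higher signal means inhibition of MDM2 E3 ligase activity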
Target sequence (Q00987 whole entry, looked up, the tested form may be a part): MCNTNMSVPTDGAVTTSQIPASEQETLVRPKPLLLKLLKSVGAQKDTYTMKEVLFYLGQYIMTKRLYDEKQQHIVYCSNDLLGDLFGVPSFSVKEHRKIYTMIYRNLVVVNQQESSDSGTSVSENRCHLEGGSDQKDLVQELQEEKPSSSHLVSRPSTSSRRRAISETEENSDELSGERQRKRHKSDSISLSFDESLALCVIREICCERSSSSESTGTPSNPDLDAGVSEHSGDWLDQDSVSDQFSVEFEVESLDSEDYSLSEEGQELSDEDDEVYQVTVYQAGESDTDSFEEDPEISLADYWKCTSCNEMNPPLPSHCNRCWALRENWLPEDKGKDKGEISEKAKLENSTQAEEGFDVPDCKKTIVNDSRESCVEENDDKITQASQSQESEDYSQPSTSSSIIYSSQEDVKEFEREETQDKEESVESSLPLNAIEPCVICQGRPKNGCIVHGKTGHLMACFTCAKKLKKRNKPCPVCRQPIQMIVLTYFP
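Test system: mammalian cells stably expressing self-ubiquitinating, self-degrading MDM2 E3–luciferase fusion; Amount: 2000 cells in each well; Medium: DMEM; Schedule: 4 h settle plus 2 h compound, 37 °C; Technique: SteadyLite luciferase luminescence after 15 min room-temperature reagent incubation; Benchmarks: plate control and blank wells.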
S1P4 antag – antagonists of human S1P4 receptor | S1P4-expressing cells, antagonist mode, reporter read-out | inhibition, % at 4.98 µM | 220,000 tested, 0.26% active; in the data active = inhibition above about 29%
S1P3 antag – blocks the human S1P3 receptor; CHO S1P3 NFAT-BLA reporter, FRET fluorescence, antagonist mode; inhibition, % at 4.98 µM; 170,000 tested, 0.27% active; AID 485;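 active = inhibition above the plate cutoff, the mean inhibition of test wells on that plate plus 3 SD, cut at about 28% in these data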;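 also: cells challenged with S1P at its EC80 of 0.8 µM; blue over green emission ratio from cleaved BLA substrate after 4 h stimulation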
S1P4 ag – agonists of human S1P4 receptor; O95977; S1P4-expressing cell line, agonist reporter assay; activation, % at 4.98 µM; 220,000 tested, 0.35% active; in the data active = activation above about 11%
Calb biofilm kill – mixture kills Candida albicans biofilm cells | C. albicans biofilm persisters + clotrimazole, fluorescence viability; primary screen in compound mixtures of four per well | inhibition, % at 7.6 µM | 120,000 tested, 0.02% active | AID 1242;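 active = inhibition above 30.3% in the primary screen of four-compound pools, then above 30% when the compound was retested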;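 also: compounds exposed to preformed 24 h biofilms for 48 h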
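Probe or stimulus – Clotrimazole 50 µg/mL co-treatment · System – C. albicans biofilms · Schedule – 24 h biofilm formation, then 48 h compound exposure, 37 °C · Evaluation – percent inhibition of biofilm viability · Technique – 2-h Alamar Blue fluorescence, 535/590 nm excitation/emission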
S1P4 agonist cf – confirmation of human S1P4 receptor agonists; shares compounds with S1P4 ag; 740 tested, 7% active; activation, % at 4.98 µM; S1P4 agonist cell-based reporter assay; in the data active = activation above about 12%
S1P1 ag – counter-screen for S1P4 agonists: agonists of human S1P1; S1P1 agonist cell-based assay, activation; 740 tested, 4% active; shares compounds with S1P4 ag; activation, % at 4.98 µM; in the data active = activation above about 21%
S1P4 antag cf – confirmation of human S1P4 receptor antagonists | shares compounds with S1P4 antag | S1P4-expressing cell line, antagonist mode, reporter read-out | inhibition, % at 4.98 µM | 520 tested, 71% active | AID 1524; in the data active = inhibition above about 30%
S1P1 antag – counter-screen for S1P4 antagonists: antagonists of human S1P1; shares compounds with S1P4 antag; cell-based S1P1 antagonist counterscreen, inhibition; inhibition, % at 4.98 µM; 520 tested, 37% active; in the data active = inhibition above about 40%;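 also: receptor stimulated with S1P near its EC80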
Large screens that a line does not name were inactive (follow-up assays come after a bar, where shown). This is a sample that favours compounds with a hit; in the whole collection about 0.9% have one here.

N/C(CN1CCCCC1)=N\S(=O)(=O)c1cc(Cl)cc(Cl)c1	none
CN=Cc1nc(-c2ccccc2)oc1O	none (no result: S1P3 antag)
CC(=O)Oc1ccc2cc(-c3nc4ccccc4n3C)c(=O)oc2c1	S1P4 antag 36, S1P4 ag 30 (no result: Calb biofilm kill) | S1P4 agonist cf 15 | S1P1 ag inactive | S1P4 antag cf 37 | S1P1 antag inactive
Cc1ccc(NC(=O)c2ccc([N+](=O)[O-])o2)cc1S(=O)(=O)N1CCOCC1	S1P4 antag 68 | S1P4 antag cf 88 | S1P1 antag 42
Clc1ccc2nc(N3CCNCC3)nc(-c3ccccc3)c2c1	S1P4 antag 30, S1P4 ag 20 (no result: S1P3 antag, Calb biofilm kill) | S1P4 agonist cf 13 | S1P1 ag inactive | S1P4 antag cf 39 | S1P1 antag inactive
N#CCCN1CCCc2cc(N=Nc3ccc(C(F)(F)F)cc3)ccc21	S1P4 antag 31 | S1P4 antag cf 85 | S1P1 antag inactive
CCOC(=O)CS(=O)(=O)c1ccc(O)cc1	S1P4 ag 22 | S1P4 agonist cf inactive | S1P1 ag inactive
CC/C(=N\O)c1c(O)c2c(n(-c3ccccc3)c1=O)CCCC2	S1P4 ag 22.5 | S1P4 agonist cf inactive | S1P1 ag inactive
O=C(NCc1ccncc1)C(=O)N/N=C/c1cccnc1	none
CN1CCN(Cc2c(O)ccc3cc(-c4ccccn4)c(=O)oc23)CC1	S1P4 ag 18 | S1P4 agonist cf inactive | S1P1 ag inactive
COc1cccc(Cn2cc(C(=O)NCCN(C)C)nn2)c1	none
COc1ccc(-n2ncc(Cl)c(Cl)c2=O)cc1	S1P4 antag 95 | S1P4 antag cf 118 | S1P1 antag 57
COC(=O)c1cc(NS(=O)(=O)c2ccc(N3CCOCC3)c(N)c2)cc(C(=O)OC)c1	none
Cc1cc(Cl)n2c(nc3ccccc32)c1C#N	S1P4 antag 44 | S1P4 antag cf 108 | S1P1 antag 69
O=C(Cc1ccccc1)Nc1ccccc1Oc1ccccc1	none
Cn1nnnc1SCC(=O)Nc1ccccc1C(N)=O	none
O=C(NC(Cc1ccccc1)C(=O)Oc1ccc2c(C(F)(F)F)cc(=O)oc2c1)OCc1ccccc1 (centres undefined)	S1P4 antag 30 | S1P4 antag cf 47 | S1P1 antag inactive
COc1ccc(C(=O)NCCn2cc(SCC(N)=O)c3ccccc32)cc1	none
NS(=O)(=O)c1ccc(O)c(NC(=O)c2ccc([N+](=O)[O-])o2)c1	none
CCOC(=O)CS(=O)(=O)c1nc(-c2ccccc2)cc(C(F)(F)F)n1	S1P4 antag 98 | S1P4 antag cf 115 | S1P1 antag inactive
CC(=O)Nc1ccc(S(=O)(=O)N2CCC(=O)Nc3ccccc32)cc1	S1P4 ag 15.8 | S1P4 agonist cf inactive | S1P1 ag inactive
O=C(CCc1ccc(S(=O)(=O)N2CCOCC2)cc1)Nc1nc(COc2ccccc2)cs1	none (no result: S1P3 antag, Calb biofilm kill)
CCn1c(Cl)c(C=O)s/c1=N\S(=O)(=O)c1ccccc1	S1P4 antag 88 | S1P4 antag cf 120 | S1P1 antag 119
O=C1C(Cl)=C(Nc2ccc(O)cc2)C(=O)c2ccccc21	S1P4 antag 90, S1P4 ag 14 | S1P4 agonist cf inactive | S1P1 ag inactive | S1P4 antag cf 105 | S1P1 antag 65
Cc1nn(-c2ccccc2)c(Cl)c1/C=N/NC(=O)c1ccco1	none (no result: S1P3 antag, Calb biofilm kill)
Oc1ccccc1C1CC(c2cccs2)=NC(c2ccc(Cl)cc2)N1 (centres undefined)	S1P4 antag 46 | S1P4 antag cf inactive | S1P1 antag inactive
Cc1nnc2nc(-c3ccccc3)nc(-c3ccccc3)n12	none
CC(C)N1CCN(Cc2cccs2)CC1CCO (centres undefined)	S1P4 ag 63.9 | S1P4 agonist cf inactive | S1P1 ag inactive
O=C(CCSCc1ccc(Cl)cc1)NCc1cccnc1	none
c1ccc2c(N3CCCCC3)nc(N3CCOCC3)nc2c1	none
Cc1nc(Sc2nnnn2C)c2c3c(sc2n1)CCC3	S1P4 ag 11 (no result: Calb biofilm kill) | S1P4 agonist cf inactive | S1P1 ag inactive
N#Cc1ccc(/C=C/C(=O)c2ccccc2)cc1	S1P4 antag 86 | S1P4 antag cf 90 | S1P1 antag inactive
c1ccc(-c2nccc(-c3ccc4c(c3)OCO4)n2)cc1	none
Cc1ccc(S(=O)(=O)N2CC(=O)Nc3ccccc32)cc1	none (no result: S1P3 antag, Calb biofilm kill)
Cc1ccccc1OCC(=O)Nc1nc2ccccc2[nH]1	S1P4 ag 21 | S1P4 agonist cf inactive | S1P1 ag inactive
Fc1ccc(NC(=S)NC23CN4CN(CN(C4)C2)C3)cc1	none
Cc1sc(NC(=O)c2ccco2)c(C(c2cccnc2)N2CCC(C)CC2)c1C (centres undefined)	none (no result: S1P3 antag, Calb biofilm kill)
O=C(c1cnn2c(C(F)F)cc(-c3ccccc3)nc12)N1CCN2CCCC2C1 (centres undefined)	S1P4 antag 35 (no result: Calb biofilm kill) | S1P4 antag cf inactive | S1P1 antag inactive
OCCC1CN(Cc2cccnc2)CCN1CCc1ccccc1 (centres undefined)	none
CCOC(=O)C1C(=O)N(C(=O)c2ccc(OC)cc2)CC1c1ccccc1 (centres undefined)	none (no result: Calb biofilm kill)
CCCC(=O)Nc1sc(Cc2ccccc2)c(C)c1C(N)=O	none
COc1ccc(C(=O)C(CCC(CNC(C)(C)C)C(=O)c2ccc(OC)cc2)CNC(C)(C)C)cc1 (centres undefined)	S1P4 antag 73 | S1P4 antag cf 37 | S1P1 antag inactive
CC(=O)N(C)c1ccc(NC(=O)COc2ccc(Br)cc2C)cc1	none
CN(NC(=O)Nc1ccc(Cl)cc1)c1c(Cl)c(Cl)nn1C	S1P4 antag 53 | S1P4 antag cf 47 | S1P1 antag inactive
COc1ccc(CN2CCC(N3CCC(C(=O)N4CCOCC4)CC3)CC2)c(F)c1	S1P4 ag 11 | S1P4 agonist cf inactive | S1P1 ag inactive
CCN(CC)C(=S)NC(=O)Cc1ccccc1	none
NC(CCC(=O)O)C12CC3CC(CC(C3)C1)C2 (centres undefined)	none
NC(=O)CC1C(=O)N(c2ccc(F)cc2)C(=O)N1NC(=O)CCc1ccccc1 (centres undefined)	none
Cc1ccc(-c2nc(C=Nc3ccc(O)cc3)c(O)o2)cc1	S1P4 antag 31 | S1P4 antag cf 43 | S1P1 antag inactive
CCc1ccc2c(c1)/C(=N/N(C)C(=S)NC)C(=O)N2	none (no result: S1P3 antag, Calb biofilm kill)
O=C(CCl)Nc1cn(-c2ccccc2)nc1-c1ccccc1	none

Bioassay records as filed in PubChem BioAssay.
